As a reminder, the MIC is the smallest concentration in the dilution series that meets the test's criterion for growth inhibition. The term GI50 denotes the concentration at which growth is held to half of that of the control.

SMILES strings stand for the structures. ≈ marks a conversion by molar mass, not a printed value.

Data set [1] has as its system Staphylococcus aureus. In words: Antimicrobial activity against methicillin-susceptible Staphylococcus aureus ATCC 29213 assessed as growth inhibition after 18 hrs by MTT assay. The following applies: ATCC 29213, 18 h. Format: functional. The method in brief:
(§1)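 Bacterial suspensions were adjusted to about 5×10^5 CFU/mL and treated with compounds in 2-fold serial dilutions. They were incubated for 18 h as ATCC recommends. Viability was read by MTT because the compounds are coloured.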

The subject of data set [2] is Staphylococcus aureus. The data set is described as follows: Antimicrobial activity against methicillin-resistant Staphylococcus aureus BAA-44 assessed as growth inhibition after 18 hrs by MTT assay. Format: functional. The following applies: BAA-44, 18 h. The method in brief: (§2)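 Bacterial suspensions adjusted to ~5×10^5 CFU/mL, treated with compounds in 2-fold serial dilutions, incubated per ATCC recommendations for 18 h. Viability read by MTT method, used because the compounds are coloured.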
In general terms: Tetrazolium dyes change colour on reduction, which living cells bring about.

Data set [3] has as its system Enterococcus faecalis. The data set is described as follows: Antimicrobial activity against low-level vancomycin-resistant Enterococcus faecalis ATCC 51299 assessed as growth inhibition after 18 hrs by MTT assay. The class given is functional. Conditions: ATCC 51299, 18 h. An outline of the steps:
as §2

Data set [4] deals with Pseudomonas aeruginosa. In words: Antimicrobial activity against Pseudomonas aeruginosa ATCC 27853 assessed as growth inhibition after 18 hrs by MTT assay. The class given is functional. The following applies: ATCC 27853, 18 h. The method in brief:
as §1

Data set [5] deals with Acinetobacter baumannii. The data set is described as follows: Antimicrobial activity against Acinetobacter baumannii ATCC 15151 assessed as growth inhibition after 18 hrs by MTT assay. Format: functional. The following applies: ATCC 15151, 18 h. The method in brief:
as §1

In data set [6] the test system is Candida albicans. The data set is described as follows: Antimicrobial activity against Candida albicans ATCC 26555 assessed as growth inhibition after 18 hrs by MTT assay. Format: functional. Conditions: ATCC 26555, 18 h.
A short description of data set [7]: Antiproliferative activity against human HeLa cells after 72 hrs by MTT assay. The class given is cell-based.

Turning to `Clc1ccc(Sc2c(-c3ccc(Cl)cc3)[nH]c3ccc(Cl)cc23)cc1`, the minimal inhibitory concentration (MIC) is 1.6 µM (≈ 0.648 µg/mL) in data set [1]; 1.3 µM (≈ 0.526 µg/mL) in data set [2]; 6.3 µM (≈ 2.55 µg/mL) in data set [3]; above 100 µM in data set [4]; above 100 µM in data set [5]; above 100 µM in data set [6]. In data set [7], this compound showed a GI50 at 72 h of 8 µM.
Regarding `O=S(=O)(c1ccc(Cl)cc1)c1c(-c2ccc(Cl)cc2)[nH]c2ccccc12`, the MIC in data set [1], in data set [2], in data set [3], in data set [4], in data set [5] and in data set [6] was above 100 µM each time. The same compound showed a GI50 at 72 h in data set [7] of 14 µM.
On to `Clc1ccc(/C=C/c2c[nH]c3ccccc23)cc1`, for which the minimum inhibitory concentration (MIC) in data set [1] is 25 µM (≈ 6.34 µg/mL); in data set [2] it was above 100 µM; in data set [3] it was above 100 µM; in data set [4] it was above 100 µM; in data set [5], above 100 µM; in data set [6], above 100 µM. Also, the GI50 at 72 h in data set [7] turned out to be 64 µM.
Turning to `Fc1ccc2[nH]c(-c3ccc(Cl)cc3)c(Oc3ccc(Cl)cc3)c2c1`, the minimal inhibitory concentration (MIC) was 1.6 µM (≈ 0.596 µg/mL) in data set [1]; 1.6 µM (≈ 0.596 µg/mL) in data set [2]; 6.3 µM (≈ 2.35 µg/mL) in data set [3]; above 100 µM in data set [4]; above 100 µM in data set [5]; above 100 µM in data set [6]. In data set [7], this compound showed a GI50 at 72 h of 13 µM.
As to `Brc1ccc(/N=N/c2c[nH]c3ccccc23)cc1`, the MIC was 6.3 µM (≈ 1.89 µg/mL) in data set [1]; 6.3 µM (≈ 1.89 µg/mL) in data set [2]; 12.5 µM (≈ 3.75 µg/mL) in data set [3]; above 100 µM in data set [4]; above 100 µM in data set [5]; 25 µM (≈ 7.5 µg/mL) in data set [6]. Besides, the concentration for 50% growth inhibition (GI50) at 72 h in data set [7] turned out to be 49 µM.
On to `Clc1ccc(-c2cc3ccccc3[nH]2)cc1`, for which the MIC in data set [1], in data set [2], in data set [3], in data set [4], in data set [5] and in data set [6] was above 100 µM in each case. This compound registered a GI50 at 72 h in data set [7] above 100 µM.
As to `Clc1ccc(Sc2c(-c3ccc(Br)cc3)[nH]c3ccccc23)cc1`, the MIC in data set [1] is 1.6 µM (≈ 0.664 µg/mL); in data set [2], 3.1 µM (≈ 1.29 µg/mL); in data set [3] it was 3.1 µM (≈ 1.29 µg/mL); in data set [4] it was above 100 µM; in data set [5] it was above 100 µM; in data set [6], above 100 µM. Moreover, in data set [7], halving of growth (GI50 at 72 h) required 12 µM.
As for `Clc1ccc(Oc2c(-c3ccc(Cl)cc3)[nH]c3ccc(Br)cc23)cc1`, the minimal inhibitory concentration (MIC) was 3.1 µM (≈ 1.34 µg/mL) in data set [1]; 3.1 µM (≈ 1.34 µg/mL) in data set [2]; 12.5 µM (≈ 5.41 µg/mL) in data set [3]; above 100 µM in data set [4]; above 100 µM in data set [5]; above 100 µM in data set [6]. In addition, the GI50 at 72 h in data set [7] came out at 3 µM.
For `O=C(c1ccc(Cl)cc1)c1c(-c2ccc(Cl)cc2)[nH]c2ccccc12`, the MIC in data set [1], in data set [2], in data set [3], in data set [4], in data set [5] and in data set [6] was above 100 µM throughout. In addition, the 50% growth inhibitory concentration (GI50) at 72 h in data set [7] was determined as 19 µM.
In the case of `Clc1ccc(-c2cc3[nH]c4ccccc4c3cc2-c2ccc(Cl)cc2)cc1`, the minimal inhibitory concentration (MIC) in data set [1], in data set [2], in data set [3], in data set [4], in data set [5] and in data set [6] was above 100 µM each time. The compound also had a concentration for 50% growth inhibition (GI50) at 72 h in data set [7] of 16 µM.
`Clc1ccc(/N=N/c2c[nH]c3ccccc23)cc1`: the minimal inhibitory concentration (MIC) was 12.5 µM (≈ 3.2 µg/mL) in data set [1]; 12.5 µM (≈ 3.2 µg/mL) in data set [2]; 25 µM (≈ 6.39 µg/mL) in data set [3]; above 100 µM in data set [4]; above 100 µM in data set [5]; 12.5 µM (≈ 3.2 µg/mL) in data set [6]. Moreover, in data set [7], halving of growth (GI50 at 72 h) required 23 µM.
`Clc1ccc(/C=C/c2[nH]c3ccccc3c2/C=C/c2ccc(Cl)cc2)cc1`: the minimum inhibitory concentration (MIC) in data set [1], in data set [2], in data set [3], in data set [4], in data set [5] and in data set [6] was above 100 µM in each case. In data set [7], this compound showed a GI50 at 72 h of 69 µM.
On to `COc1ccc2[nH]c(-c3ccc(Cl)cc3)c(Oc3ccc(Cl)cc3)c2c1`, for which the MIC in data set [1] was 12.5 µM (≈ 4.8 µg/mL); in data set [2], 6.3 µM (≈ 2.42 µg/mL); in data set [3], 25 µM (≈ 9.61 µg/mL); in data set [4], above 100 µM; in data set [5] it was above 100 µM; in data set [6], above 100 µM. The same compound yielded a GI50 at 72 h in data set [7] of 24 µM.
In the case of `Clc1ccc(Oc2c(-c3ccc(Cl)cc3)[nH]c3ccc(Cl)cc23)cc1`, the minimal inhibitory concentration (MIC) in data set [1] was 1.6 µM (≈ 0.622 µg/mL); in data set [2] it was 0.6 µM (≈ 0.233 µg/mL); in data set [3] it was 12.5 µM (≈ 4.86 µg/mL); in data set [4], above 100 µM; in data set [5] it was above 100 µM; in data set [6], above 100 µM. The concentration for 50% growth inhibition (GI50) at 72 h in data set [7] was 8 µM.
With `CN[C@H](CC(C)C)C(=O)N[C@H]1C(=O)N[C@@H](CC(N)=O)C(=O)N[C@H]2C(=O)N[C@H]3C(=O)N[C@H](C(=O)N[C@H](C(=O)O)c4cc(O)cc(O)c4-c4cc3ccc4O)[C@H](O)c3ccc(c(Cl)c3)Oc3cc2cc(c3O[C@@H]2O[C@H](CO)[C@@H](O)[C@H](O)[C@H]2O[C@H]2C[C@](C)(N)[C@H](O)[C@H](C)O2)Oc2ccc(cc2Cl)[C@H]1O` [VANCOMYCIN], the MIC worked out at 2.8 µM (≈ 4.06 µg/mL) in data set [1], 2.8 µM (≈ 4.06 µg/mL) in data set [2] and 86.3 µM (≈ 125 µg/mL) in data set [3].
As for `Fc1cccc2c(Oc3ccc(Cl)cc3)c(-c3ccc(Cl)cc3)[nH]c12`, the MIC was 1.6 µM (≈ 0.596 µg/mL) in data set [1]; 1.3 µM (≈ 0.484 µg/mL) in data set [2]; 3.1 µM (≈ 1.15 µg/mL) in data set [3]; above 100 µM in data set [4]; above 100 µM in data set [5]; above 100 µM in data set [6]. Also, in data set [7], growth was halved (GI50 at 72 h) at 13 µM.
For the compound `Brc1ccc(/N=N/c2c(-c3ccc(Br)cc3)[nH]c3ccccc23)cc1`, the MIC in data set [1] is 6.3 µM (≈ 2.87 µg/mL); in data set [2] it was 12.5 µM (≈ 5.69 µg/mL); in data set [3], 6.3 µM (≈ 2.87 µg/mL); in data set [4], above 100 µM; in data set [5] it was above 100 µM; in data set [6], above 100 µM. The compound further displayed a GI50 at 72 h in data set [7] of 9 µM.
Regarding `COc1ccc(/N=N/c2c(-c3ccc(OC)cc3)[nH]c3ccccc23)cc1`, the MIC in data set [1] was 3.1 µM (≈ 1.11 µg/mL); in data set [2] it was 50 µM (≈ 17.9 µg/mL); in data set [3] it was above 100 µM; in data set [4], above 100 µM; in data set [5], above 100 µM; in data set [6] it was above 100 µM. This compound registered a GI50 at 72 h in data set [7] of 23 µM.
For the compound `Clc1ccc(Oc2c(-c3ccc(Cl)cc3)[nH]c3ccccc23)cc1`, the MIC in data set [1] was 1.6 µM (≈ 0.567 µg/mL); in data set [2], 3.1 µM (≈ 1.1 µg/mL); in data set [3] it was 12.5 µM (≈ 4.43 µg/mL); in data set [4] it was above 100 µM; in data set [5], above 100 µM; in data set [6], above 100 µM. Further, the concentration for 50% growth inhibition (GI50) at 72 h in data set [7] amounted to 9 µM.
As for `CC1(C)S[C@@H]2[C@H](NC(=O)Cc3ccccc3)C(=O)N2[C@H]1C(=O)O` [PENICILLIN G], the figures for the MIC in data set [1], in data set [2] and in data set [3] were 23.9 µM (≈ 7.99 µg/mL), above 100 µM and 11.9 µM (≈ 3.98 µg/mL), respectively.
Consider `Clc1ccc(/N=N/c2c(-c3ccc(Br)cc3)[nH]c3ccccc23)cc1`, for which the MIC in data set [1] was 6.3 µM (≈ 2.59 µg/mL); in data set [2], 6.3 µM (≈ 2.59 µg/mL); in data set [3], 6.3 µM (≈ 2.59 µg/mL); in data set [4], above 100 µM; in data set [5] it was above 100 µM; in data set [6] it was above 100 µM. In data set [7], this compound showed a GI50 at 72 h of 13 µM.
As for `Clc1ccc(Sc2c(-c3ccc(Cl)cc3)[nH]c3ccccc23)cc1`, the MIC in data set [1] was 1.6 µM (≈ 0.592 µg/mL); in data set [2], 3.1 µM (≈ 1.15 µg/mL); in data set [3] it was 3.1 µM (≈ 1.15 µg/mL); in data set [4], above 100 µM; in data set [5], above 100 µM; in data set [6] it was above 100 µM. Moreover, in data set [7], the GI50 at 72 h is 6 µM.

For the origin of these results see ChEMBL document CHEMBL1806381, “Unprecedented C-2 arylation of indole with diazonium salts: Syntheses of 2,3-disubstituted indoles and their antimicrobial activity” (Bioorg Med Chem Lett, 2011).
